Assay results: publication PMC6662154 (ACS Central Science, 2019)
Where no end group is shown, it is not given here.

Assays:
PscE–PscG heterodimer = molecular target: T1, PscE–PscG heterodimer (Pseudomonas aeruginosa, UniProt P95435); assay: Fluorescence polarization competitive binding assay
T1 sequence (P95435 1-115): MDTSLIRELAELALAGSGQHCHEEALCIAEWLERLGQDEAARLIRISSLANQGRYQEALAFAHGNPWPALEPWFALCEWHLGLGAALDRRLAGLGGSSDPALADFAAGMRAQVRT
T1 sequence (Q9I317 1-67 partner): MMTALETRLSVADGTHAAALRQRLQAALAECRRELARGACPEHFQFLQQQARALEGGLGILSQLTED

[1] = system: secretion of ExoS by PAO1; assay: Inhibition of T3SS-mediated effector secretion; type: cell-based, Pseudomonas aeruginosa; settings: 100 μM; PAO1 grown under low-calcium conditions
Outline: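 To induce the T3SS, overnight PAO1 was diluted to OD600 0.3 in LB containing 5 mM EGTA and 20 mM MgCl2, with test compound, then shaken gently 3–4 h to OD 1.5. Controls were LB with 2% DMSO, and EGTA/MgCl2 medium with 2% DMSO. Supernatant proteins were TCA-precipitated (10%, 2 h on ice). Secreted and total ExoS were immunoblotted and measured by densitometry as % secreted of total; mean ± SD, three experiments.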

[2] = system: J774A.1 cells infected with PAO1; assay: LDH release assay, PAO1-infected macrophages; type: cell-based, mouse; settings: different concentrations, MOI 8, 5 h
[3] = system: intracellular PAO1 in J774A.1 cells; assay: Quantification of intracellular bacteria in macrophages; type: cell-based, Pseudomonas aeruginosa; settings: different concentrations; gentamicin at 2 h postinfection
Outline: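 J774A.1 cells were seeded at 5 × 10^4 per well, grown 24 h and switched to serum-free medium 1 h before infection with mid-exponential PAO1 at MOI 8. Cells were infected 2 h with test compound (0–100 μM, 2% DMSO), washed, and exposed to gentamicin (50 μg/mL) for 2 h. Lysates were plated for intracellular counts, normalised to mock-treated infected cells; mean ± SD, three experiments.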

[4] = system: PAO1 in the bronchoalveolar lavage; assay: Bacterial burden in bronchoalveolar lavage of PAO1-infected mice; type: in vivo, mouse; settings: single dose 100 μM at the time of infection; sampled 18 h postinfection
Outline: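 Female 6-week-old C57BL/6J mice were lightly anaesthetised with inhaled sevoflurane and given PAO1 intranasally (1 × 10^7 CFU in 20 μL PBS). Test compound (100 μM, 1% DMSO) was given with the inoculum; PBS with 1% DMSO served as mock treatment. At 18 h the animals were killed. Lavage was plated for counts. Lungs were formalin-fixed, paraffin-embedded, H&E-stained and scored by degree of inflammation.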

[5] = molecular target: T2, preformed PscE–PscG heterodimer (Pseudomonas aeruginosa, UniProt Q9I317 1-67; P95435 1-115); assay: ITC
T2 sequence (looked up) 1: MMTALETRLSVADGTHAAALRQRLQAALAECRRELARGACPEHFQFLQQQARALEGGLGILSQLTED
T2 sequence (looked up) 2: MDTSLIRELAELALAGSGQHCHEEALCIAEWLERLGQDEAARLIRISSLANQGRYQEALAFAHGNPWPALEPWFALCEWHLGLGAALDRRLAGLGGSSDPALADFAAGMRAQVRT

[6] = molecular target: T2, preformed PscE–PscG heterodimer; assay: fluorescence polarisation
PscG = molecular target: T3, PscG (Pseudomonas aeruginosa, UniProt P95435 1-115); assay: fluorescence polarisation
T3 sequence (looked up): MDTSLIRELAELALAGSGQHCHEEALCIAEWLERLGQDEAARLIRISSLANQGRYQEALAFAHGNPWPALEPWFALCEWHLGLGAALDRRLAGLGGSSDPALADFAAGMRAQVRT

[7] = molecular target: T2, preformed PscE–PscG heterodimer; assay: fluorescence polarisation; remark: listed apart in the source

## C[C@H]1COC2=C1C(=O)C(=O)c1c2ccc2c1CCCC2(C)C [crpTSN, cryptotanshinone]
PscE–PscG heterodimer
  competition with FAM-PscF69–85 for PscE–PscG binding (result in words): inactive
[1]
  effect on secretion of ExoS: no inhibitory activity
[2]
  inhibition of Pseudomonas-aeruginosa-induced cell lysis (LDH release), in words: inactive

## CC(Oc1ccc(Cl)cc1Cl)C(=O)NCc1ccc2c(c1)OCO2 (stereo not drawn) [MBX-1641]
PscE–PscG heterodimer
  competition with FAM-PscF69–85 for PscE–PscG binding (result in words): no effect
[2]
  inhibition of Pseudomonas-aeruginosa-induced cell lysis (LDH release), in words: inhibited
[3]
  inhibition of intracellular bacterial survival / proliferation of PAO1: inhibited
[4]
  bacterial burden in the bronchoalveolar lavage: reduced bacterial burden

## Cc1coc2c1C(=O)C(=O)c1c-2ccc2c1CCCC2(C)C [tanshinone 2A]
PscE–PscG heterodimer
  competition with FAM-PscF69–85 for PscE–PscG binding (result in words): inactive

## TVTRALRDLMQGILQKI (peptide, UniProt P95434 69-85, looked up) [PscF^69–85]
[5]
  Kd: 51.5 nM
[6]
  IC50: 4320 nM

## TVTRALRDLMQGILQKI (peptide, UniProt P95434 69-85, looked up, also: fluorescein (FAM) label) [^FAMPscF^69–85]
PscG
  Kd: 10800 nM
[7]
  Kd: 52 nM
